Experimental data of several laboratories.
Protocols differ between the studies behind these lines.
JAK3: Tyrosine-protein kinase JAK3 (JAK3, Homo sapiens, UniProt P52333)
JAK3 JH1: Tyrosine-protein kinase JAK3, JH1 (JAK3, Homo sapiens, UniProt P52333)

SMILES | target | test | setting | endpoint | value
COc1cc2nccc(Oc3ccc(NC(=O)c4c5n(n(-c6ccc(F)cc6)c4=O)CCCC5)cc3)c2cc1OC | JAK3 | enzyme activity, inhibitor | 0.1 µM | inhibition | -18%
O=C(O)c1cc(-c2ccc(C3CCNCC3)cc2)c2ccc(-c3ccc(C(F)(F)F)cc3)cc2c1 | JAK3 JH1 | cell-free assay, competition with immobilised ligand | 1 µM | remaining binding | 100%
COc1cc2ncnc(Nc3ccc(Oc4ccccc4)cc3C)c2cc1OC | JAK3 | enzyme activity, inhibitor | 1 µM | inhibition | -6%
CCOc1cc(-c2nncn2C)ccc1Nc1ncc2cc(C)nc(NCC(C)(C)C)c2n1 | JAK3 | enzyme activity, inhibitor, FRET | 1 µM | inhibition | < 15%
O=C(NC[C@@H]1[C@H]2CN(C(=O)OCc3cc(C(F)(F)F)cc(C(F)(F)F)c3)C[C@@H]12)c1ccc2[nH]nnc2c1 | JAK3 JH1 | cell-free assay, competition with immobilised ligand | 1 µM | remaining binding | 69%
COc1cc(Cl)c(C(=O)N[C@@H](CN[C@H]2CC[C@@H](N)CC2)Cc2ccc(C#N)cc2)cc1-c1ccc(CN[C@H](C)c2ccc(C)cc2)o1 | JAK3 | enzyme activity, inhibitor | 1 µM | remaining activity | 101%
COc1cccc(CNC(=O)c2nc3scc(COCc4ccc(C(=O)O)cc4)c3c(=O)[nH]2)c1 | JAK3 JH1 | cell-free assay, competition with immobilised ligand | 1 µM | remaining binding | 78.4%
N#CCCc1ccc2c(c1)-c1[nH]c3ccc([N+](=O)[O-])cc3c1CC(=O)N2 | JAK3 | cell-free assay | 0.5 µM | remaining signal | 101%
O=C(O)[C@@H]1[C@@H](Cn2nnc3ccccc3c2=O)CC[C@H]1C(=O)c1ccc(OCCC2CCOCC2)cc1 | JAK3 JH1 | cell-free assay, competition with immobilised ligand | 1 µM | remaining binding | 95%
O=C(Nc1cnn(-c2csc(C(=O)NC3COC3)c2)c1)Nc1ccccc1Cl | JAK3 | enzyme activity, inhibitor | 5 µM | remaining activity | 102%
NS(=O)(=O)c1cc(NC(=O)Cc2ccccc2)ccc1Oc1cccc(Cl)c1 | JAK3 JH1 | cell-free assay, competition with immobilised ligand | 1 µM | remaining binding | 96%
Cc1ccc(Nc2nccc(N(C)c3ccc4c(C)n(C)nc4c3)n2)cc1S(N)(=O)=O | JAK3 | enzyme activity, inhibitor | 10 µM | inhibition | 77%
O=C(Nc1cnn(-c2csc(C(=O)NC3COC3)c2)c1)Nc1c(F)cccc1Cl | JAK3 | enzyme activity, inhibitor | 5 µM | remaining activity | 98.7%
O=C(CSc1nc2nccnc2c(=O)n1CCc1ccccc1)Nc1nccs1 | JAK3 | enzyme activity, inhibitor | 10 µM | inhibition | -2%
COc1cc(/C=C/C(=O)CC(=O)/C=C/c2ccc(O)c(OC)c2)ccc1O | JAK3 | enzyme activity, inhibitor | 1 µM | activity vs control | 104%
CNC(=O)c1cc(Oc2ccc(NC(=O)Nc3ccc(Cl)c(C(F)(F)F)c3)cc2)ccn1 | JAK3 | cell-free assay | 0.5 µM | remaining signal | 99.4%
CC(C)(O)[C@H]1CC[C@H](Nc2ccc3ncc(-c4cccc(C(F)(F)F)c4)n3n2)CC1 | JAK3 | enzyme activity, inhibitor | 1 µM | remaining activity | 84.8%
C[C@@H]1CCN(c2nccc(-c3cnn4ncccc34)n2)C1 | JAK3 JH1 | cell-free assay | 1 µM | remaining signal | 80%
Nc1ncnc2occ(-c3ccc(NC(=O)Nc4cc(C(F)(F)F)ccc4F)cc3)c12 | JAK3 JH1 | cell-free assay, inhibitor | 20 µM | remaining signal | 4.3%
CN1CC(Oc2cnc(C#N)cc2-c2ccn3nc(NC(=O)C4CC4)cc3c2)C1 | JAK3 | enzyme activity, inhibitor | 1 µM | inhibition | 15%
CN(c1nccc(-c2cnn3ncccc23)n1)C1CC1 | JAK3 JH1 | cell-free assay | 1 µM | remaining signal | 100%
CCN(CC)CCNC(=O)c1c(C)[nH]c(/C=C2\C(=O)Nc3ccc(F)cc32)c1C | JAK3 | enzyme activity, inhibitor | 0.3 µM | inhibition | 7%
C=CC(=O)Nc1cc(Nc2nccc(Nc3cc(Cl)c(F)cc3C(C)(C)O)n2)c(OC)cc1N1CC[C@@H](N(C)C)C1 | JAK3 | enzyme activity, inhibitor | 1 µM | inhibition | 24%
COc1ccc2c(c1)O[C@H](c1ccc(OC)c(OC)c1)C[C@@H]2NC(=O)C1(c2ccc3c(c2)OC(F)(F)O3)CC1 | JAK3 JH1 | cell-free assay, competition with immobilised ligand | 1 µM | remaining binding | 100%
CCCS(=O)(=O)Nc1ccc(F)c(C(=O)c2c[nH]c3ncc(-c4ccc(Cl)cc4)cc23)c1F | JAK3 | enzyme activity, inhibitor | 1 µM | inhibition | < 10%
O=C(NCCCC1CCCCC1)c1ccc(CNC(=O)c2cnn(-c3ccccc3)c2C(F)(F)F)cc1 | JAK3 JH1 | cell-free assay, competition with immobilised ligand | 0.1 µM | remaining binding | 100%
O=C1NC(=O)c2cc(Nc3ccc(F)cc3)c(Nc3ccc(F)cc3)cc21 | JAK3 | cell-free assay | 0.5 µM | remaining signal | 93.9%
CC1=C(C#N)[C@@H](c2ccc3[nH]nc(C)c3c2)C(C#N)=C(c2ccc(Cl)cc2)N1 | JAK3 JH1 | cell-free assay, competition with immobilised ligand | 1 µM | remaining binding | 100%
CC(C)(C)c1nc2c(s1)c1nc(N)ncc1c1ccc(NS(=O)(=O)c3c(F)cccc3F)c(F)c12 | JAK3 | enzyme activity, inhibitor, radiometric | 1 µM | remaining activity | 100%
